Data set [1] has as its system GIST48B. The data set is described as follows: Induction of apoptosis in human GIST48B cells assessed as caspase 3 cleavage up to 3 uM after 72 hrs by Western blot analysis. In kind it is functional, cell-based. A general note: A western blot detects proteins with antibodies after separation by electrophoresis.
In data set [2] the target is Platelet-derived growth factor receptor alpha (Homo sapiens) (UniProt P16234). The data set is described as follows: Inhibition of PDGFRalpha phosphorylation at Y849 in human GIST882 cells up to 10 uM after 2 hrs by Western blot analysis. The format is cell-based. The gist of the method: (§1)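 Cells were washed in cold PBS, lysed in RIPA and immunoblotted for phospho and total proteins, including pPDGFRα Y849/PDGFRβ Y857 and β-actin.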

Data set [3] deals with Mast/stem cell growth factor receptor Kit (Homo sapiens) (UniProt P10721). The data set is described as follows: Inhibition of cKIT in human GISTT1 cells assessed as suppression of S6K phosphorylation at T389 up to 10 uM after 2 hrs by Western blot analysis. The format is cell-based.
For data set [4] the target is unchanged. Kind of data set: Inhibition of cKIT in human GIST48B cells assessed as suppression of S6K phosphorylation at T389 up to 10 uM after 2 hrs by Western blot analysis. In kind it is cell-based.
The nature of data set [5]: Cell cycle arrest in human GISTT1 cells at 0.3 to 3 uM after 24 hrs by propidium iodide/RNase staining based flow cytometric analysis. The format is functional. Summed up:
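Cells were then fixed in 70% cold ethanol at −20 °C overnight, stained with PI/RNase buffer and analysed by flow cytometry.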

Data set [6] deals with Mast/stem cell growth factor receptor Kit (Homo sapiens) (UniProt P10721). Kind of data set: Inhibition of cKIT in human GIST882 cells assessed as suppression of AKT phosphorylation at S473 up to 10 uM after 2 hrs by Western blot analysis. The format is cell-based.
For data set [7], the system named is GISTT1. Kind of data set: Induction of apoptosis in human GISTT1 cells assessed as caspase 3 cleavage up to 3 uM after 48 hrs by Western blot analysis. In kind it is functional, cell-based.
The nature of data set [8]: Antiproliferative activity against BCR-ABL dependent human KU812 cells assessed as reduction in cell viability after 72 hrs by celltiter-glo/CCK8 assay. The format is functional. As to conditions: KU812, 72 h. The gist of the method:
(§2)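 Cells were seeded at 1 to 3 × 10⁴ cells/mL with serial compound concentrations and incubated 72 h at 37 °C, 5% CO₂. Viability was read by CellTiter-Glo luminescence or CCK-8 absorbance (450/655 nm). GI50 values are from triplicate testing. GIST-T1 and CHO were grown in DMEM/10% FBS; GIST-882, GIST-48B and MV4-11 in IMDM/10% FBS; other lines in RPMI 1640/10% FBS.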
(ATP-based viability assays read luminescence as a measure of living cells.)

The target in data set [9] is Mast/stem cell growth factor receptor Kit (Homo sapiens) (UniProt P10721). Kind of data set: Inhibition of cKIT in human GIST48B cells assessed as suppression of STAT5 phosphorylation at Y694 up to 10 uM after 2 hrs by Western blot analysis. In kind it is cell-based.
Data set [10] is described as follows: Oral bioavailability in Sprague-Dawley rat plasma at 10 mg/kg. The format is ADME, organism-based. Summed up:
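Male Sprague–Dawley rats, 8 weeks old, six in total, fasted overnight; compound dissolved in 5% DMSO/40% PEG400/55% saline (1 mg/mL dosing solution), given iv or orally. About 0.2 mL jugular blood taken with heparin at 1 min–8 h (iv) or 5 min–24 h (oral); plasma separated at 2–8 °C and stored at −80 °C before analysis.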

In data set [11] the target is Platelet-derived growth factor receptor beta (Homo sapiens, UniProt P09619). The data set is described as follows: Inhibition of PDGFRbeta phosphorylation at Y857 in human GISTT1 cells up to 10 uM after 2 hrs by Western blot analysis. In kind it is cell-based. Summed up:
as §1

Data set [12] deals with Platelet-derived growth factor receptor alpha (Homo sapiens) (UniProt P16234). The data set is described as follows: Inhibition of PDGFRalpha phosphorylation at Y849 in human GISTT1 cells up to 10 uM after 2 hrs by Western blot analysis. In kind it is cell-based. The gist of the method:
as §1

Data set [13] addresses Mast/stem cell growth factor receptor Kit (Homo sapiens) (UniProt P10721). The data set is described as follows: Inhibition of cKIT in human GIST882 cells assessed as suppression of STAT5 phosphorylation at Y694 up to 10 uM after 2 hrs by Western blot analysis. In kind it is cell-based.
A short description of data set [14]: Antiproliferative activity against CHO cells assessed as reduction in cell viability after 72 hrs by celltiter-glo/CCK8 assay. As to conditions: chinese hamster. In kind it is cell-based, Cricetulus griseus. The gist of the method: as §2
The nature of data set [15]: Apparent clearance in Sprague-Dawley rat plasma at 10 mg/kg, po. The format is ADME, organism-based. Conditions: read-out: CL(app) (converted). The gist of the method:
(§3)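 Male Sprague-Dawley rats, 8 weeks old, fasted overnight, dosed iv or orally. Formulation was 5% DMSO/40% PEG400/55% saline at 1 mg/mL. Blood (~0.2 mL) was drawn from the jugular vein into heparin. Sampling: iv at 1 min to 8 h; oral at 5 min to 24 h. Plasma was separated by centrifugation at 2−8 °C and stored at −80 °C.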

Data set [16] can be described thus: Apparent volume of distribution in Sprague-Dawley rat plasma at 1 mg/kg, iv. The format is ADME, organism-based. As to conditions: read-out: Vz. The gist of the method: as §3

Structures are written as SMILES. The source made the active and inactive calls. No cut-off for these calls is given here.

These results are taken from ChEMBL document CHEMBL3808357, “Discovery of N-(3-((1-Isonicotinoylpiperidin-4-yl)oxy)-4-methylphenyl)-3-(trifluoromethyl)benzamide (CHMFL-KIT-110) as a Selective, Potent, and Orally Available Type II c-KIT Kinase Inhibitor for Gastrointestinal Stromal Tumors (GISTs)” (J Med Chem, 2016).

Sequence of Mast/stem cell growth factor receptor Kit (Homo sapiens) (P10721 whole entry): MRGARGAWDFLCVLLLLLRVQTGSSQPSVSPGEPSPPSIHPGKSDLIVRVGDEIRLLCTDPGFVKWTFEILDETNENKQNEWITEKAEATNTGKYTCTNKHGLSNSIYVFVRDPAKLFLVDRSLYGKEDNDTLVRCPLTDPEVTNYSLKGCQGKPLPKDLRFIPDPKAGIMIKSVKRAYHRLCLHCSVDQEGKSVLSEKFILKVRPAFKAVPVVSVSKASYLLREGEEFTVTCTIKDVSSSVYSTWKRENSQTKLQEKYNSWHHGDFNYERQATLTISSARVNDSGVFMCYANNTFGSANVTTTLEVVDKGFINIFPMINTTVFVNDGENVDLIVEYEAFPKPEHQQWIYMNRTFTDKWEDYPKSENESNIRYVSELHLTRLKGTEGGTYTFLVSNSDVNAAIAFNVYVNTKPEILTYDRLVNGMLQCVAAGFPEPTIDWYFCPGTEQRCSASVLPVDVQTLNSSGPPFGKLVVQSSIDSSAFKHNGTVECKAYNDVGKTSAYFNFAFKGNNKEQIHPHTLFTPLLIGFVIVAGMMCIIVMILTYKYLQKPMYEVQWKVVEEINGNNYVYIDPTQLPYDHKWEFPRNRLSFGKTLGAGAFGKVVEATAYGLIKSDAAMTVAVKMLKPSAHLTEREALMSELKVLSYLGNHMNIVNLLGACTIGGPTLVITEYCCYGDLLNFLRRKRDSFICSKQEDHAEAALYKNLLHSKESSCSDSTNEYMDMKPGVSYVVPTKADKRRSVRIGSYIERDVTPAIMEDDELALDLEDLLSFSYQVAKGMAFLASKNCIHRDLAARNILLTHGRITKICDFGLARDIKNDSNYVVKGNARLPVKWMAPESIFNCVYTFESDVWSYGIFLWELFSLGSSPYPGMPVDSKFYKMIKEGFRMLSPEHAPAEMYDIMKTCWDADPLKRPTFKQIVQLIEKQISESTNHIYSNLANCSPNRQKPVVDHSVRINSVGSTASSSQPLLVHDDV
Sequence of Platelet-derived growth factor receptor alpha (Homo sapiens) (P16234 whole entry): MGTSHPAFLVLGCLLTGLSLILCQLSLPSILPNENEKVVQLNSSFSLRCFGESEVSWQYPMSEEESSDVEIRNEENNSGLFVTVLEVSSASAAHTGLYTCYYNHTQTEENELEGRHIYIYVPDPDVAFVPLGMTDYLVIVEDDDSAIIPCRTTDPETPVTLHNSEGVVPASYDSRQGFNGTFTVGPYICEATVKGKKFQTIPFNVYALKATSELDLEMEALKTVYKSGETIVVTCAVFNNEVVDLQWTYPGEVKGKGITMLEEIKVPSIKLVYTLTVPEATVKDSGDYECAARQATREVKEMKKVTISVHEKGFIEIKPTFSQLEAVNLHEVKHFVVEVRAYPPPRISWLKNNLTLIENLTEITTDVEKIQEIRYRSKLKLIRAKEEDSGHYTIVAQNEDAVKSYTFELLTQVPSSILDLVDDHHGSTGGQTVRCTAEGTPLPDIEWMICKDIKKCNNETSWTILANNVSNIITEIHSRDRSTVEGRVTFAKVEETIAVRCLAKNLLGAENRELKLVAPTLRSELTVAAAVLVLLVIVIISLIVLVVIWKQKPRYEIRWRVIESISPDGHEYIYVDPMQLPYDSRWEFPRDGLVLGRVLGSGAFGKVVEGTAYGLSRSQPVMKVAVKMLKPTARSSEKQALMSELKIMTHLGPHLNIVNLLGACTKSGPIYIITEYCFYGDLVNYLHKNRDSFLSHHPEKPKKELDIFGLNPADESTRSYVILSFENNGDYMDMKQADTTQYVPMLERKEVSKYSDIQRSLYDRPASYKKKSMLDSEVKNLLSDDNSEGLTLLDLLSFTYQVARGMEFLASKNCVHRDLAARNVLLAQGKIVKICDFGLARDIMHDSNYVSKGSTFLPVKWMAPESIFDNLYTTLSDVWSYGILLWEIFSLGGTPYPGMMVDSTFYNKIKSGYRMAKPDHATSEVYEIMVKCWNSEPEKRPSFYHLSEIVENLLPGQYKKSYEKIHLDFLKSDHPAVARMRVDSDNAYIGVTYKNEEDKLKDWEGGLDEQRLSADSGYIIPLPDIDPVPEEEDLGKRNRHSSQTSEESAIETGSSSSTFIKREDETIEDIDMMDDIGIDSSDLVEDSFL
Sequence of Platelet-derived growth factor receptor beta (P09619 whole entry): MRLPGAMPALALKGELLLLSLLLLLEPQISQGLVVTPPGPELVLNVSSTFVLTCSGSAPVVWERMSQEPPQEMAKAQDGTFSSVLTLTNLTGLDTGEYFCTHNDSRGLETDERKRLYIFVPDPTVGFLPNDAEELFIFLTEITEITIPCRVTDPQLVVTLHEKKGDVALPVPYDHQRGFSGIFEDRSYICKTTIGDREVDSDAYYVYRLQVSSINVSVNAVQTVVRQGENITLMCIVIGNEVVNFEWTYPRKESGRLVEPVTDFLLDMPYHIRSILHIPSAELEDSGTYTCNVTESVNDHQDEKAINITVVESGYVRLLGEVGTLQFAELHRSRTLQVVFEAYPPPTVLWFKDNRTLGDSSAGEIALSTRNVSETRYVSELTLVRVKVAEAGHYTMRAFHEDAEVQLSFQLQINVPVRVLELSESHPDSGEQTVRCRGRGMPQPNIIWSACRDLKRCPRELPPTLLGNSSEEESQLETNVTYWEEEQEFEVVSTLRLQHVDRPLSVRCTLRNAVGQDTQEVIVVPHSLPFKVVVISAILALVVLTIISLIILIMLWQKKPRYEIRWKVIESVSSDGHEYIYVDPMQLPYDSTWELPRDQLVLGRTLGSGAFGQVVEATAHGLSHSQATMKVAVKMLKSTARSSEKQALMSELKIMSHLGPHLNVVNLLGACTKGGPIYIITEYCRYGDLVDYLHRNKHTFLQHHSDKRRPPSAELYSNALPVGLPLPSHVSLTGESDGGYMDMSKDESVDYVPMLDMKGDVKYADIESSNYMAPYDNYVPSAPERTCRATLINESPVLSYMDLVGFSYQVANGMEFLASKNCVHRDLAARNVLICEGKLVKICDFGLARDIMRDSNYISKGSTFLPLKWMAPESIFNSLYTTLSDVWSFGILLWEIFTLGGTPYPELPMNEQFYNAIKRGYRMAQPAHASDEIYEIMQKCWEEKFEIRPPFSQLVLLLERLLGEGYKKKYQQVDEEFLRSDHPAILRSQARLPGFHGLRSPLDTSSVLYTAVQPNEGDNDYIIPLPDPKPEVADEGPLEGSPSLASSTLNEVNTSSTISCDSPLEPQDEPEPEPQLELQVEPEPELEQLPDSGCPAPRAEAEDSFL

A word on the GI50: it is the concentration that inhibits growth by half. As usually defined, the bioavailability is dose-corrected exposure relative to a reference, in per cent. For the molecule `Cc1ccc(NC(=O)c2cccc(C(F)(F)F)c2)cc1OC1CCN(C(=O)c2ccncc2)CC1`, the outcome in data set [1] was inactive. The inhibition entry in [2], in [3], in data set [6], in data set [9], in data set [11] and in [12] was “Active” each time. For the same molecule, the inhibition entry in [13] is “Active”. In addition, the inhibition entry in data set [4] was “inactive”. In addition, the result in data set [5] and in [7] was Active. Moreover, the GI50 in data set [8] came to 6.71 µM. Besides, in [10], the bioavailability is 36.1%. Moreover, in [14], the concentration for 50% growth inhibition (GI50) at 72 h is greater than 10 µM. Further, the CL/F in data set [15] is 12.9 L/h/kg. Also, the Vd in data set [16] came to 3.22 L/kg.
